# Compound activity as filed in PubChem BioAssay.
# In the library only some 3.5% were active in any assay of this set; here they are far more common.
# RGS4 act: RGS4 potentiation or activation. 310,000 tested, 0.92% active. HEK293 M3R/inducible RGS4, carbachol calcium flux Fluo4; active compounds read low. B-score at 10 µM;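 active = B-score of the integrated calcium signal more than 4 SD below the library mean, with starting fluorescence not abnormally high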;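 note: negative B-score means reduced calcium response which marks RGS4 activation or potentiation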
#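 Material: M3R-expressing HEK293 line, RGS4 induced by doxycycline | Schedule: Overnight RGS4 induction, 30 min dye load 37 °C, 20 min compound RT | Measured by: Fluo4 fluorescence kinetic imaging of calcium | Read-out: Integrated calcium ratio converted to B score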
# MrgX1 PAM: allosterically activates human MrgX1 receptor signaling | Q96LB2 | MrgX1-HEK293, Fluo-4 calcium flux, FDSS; active compounds read high | B-score at 10 µM | 310,000 tested, 0.63% active;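 active = plate-corrected calcium response at least 3 library SD above typical, normal starting fluorescence, not activating the receptor alone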;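 note: compound read alongside a low EC10 to EC30 dose of BAM8-22 agonist; peak minus trough fluorescence over baseline measured at the second addition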
# Target sequence (Q96LB2 whole entry, looked up): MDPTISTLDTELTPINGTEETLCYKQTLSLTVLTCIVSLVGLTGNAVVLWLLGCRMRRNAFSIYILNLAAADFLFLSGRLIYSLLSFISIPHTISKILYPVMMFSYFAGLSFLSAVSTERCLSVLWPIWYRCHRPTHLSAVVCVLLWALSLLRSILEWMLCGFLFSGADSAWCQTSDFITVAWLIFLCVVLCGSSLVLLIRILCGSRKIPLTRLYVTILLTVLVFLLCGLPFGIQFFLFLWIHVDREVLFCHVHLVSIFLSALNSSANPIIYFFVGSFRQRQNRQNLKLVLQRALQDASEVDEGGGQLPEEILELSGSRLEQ
# MrgX1 agonist: human MrgX1 receptor agonism, primary screen | MrgX1-HEK293 cells, Fluo-4 calcium fluorescence, agonist mode; active compounds read high | B-score at 10 µM | Q96LB2 | 310,000 tested, 0.44% active;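 active = calcium response B-score plate-corrected fluorescence ratio at least 3 library SD, with starting fluorescence B-score inside 5 SD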
#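 Test system: Stable human MrgX1 HEK293 cell line | Schedule: Overnight plating before 1 h dye loading | Read-out basis: Baseline-normalised fluorescence change ratio, B-scored | Detection: Kinetic calcium dye fluorescence, Fluo-4 NW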
# MrgX1 antagonist: human MrgX1 receptor antagonism, primary screen; B-score at 10 µM; 310,000 tested, 1.3% active; AID 588676; MRGX1-HEK293 calcium flux, Fluo-4, BAM8-22 antagonism; active compounds read low;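 active = calcium-response B-score plate-corrected more than 3 library SD below zero, starting fluorescence within 5 deviations, no agonist response on first addition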;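 note: peak minus trough fluorescence over baseline after final BAM8-22 challenge near maximal dose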
# RGS4 block: inhibitors of human RGS4; P49798; HEK293 M3R/RGS4 inducible, Fluo-4 calcium flux; active compounds read high; triggered by carbachol at its EC20; B-score at 10 µM; 310,000 tested, 0.45% active; AID 463165;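 active = B-score, a plate-corrected calcium signal, over three deviations above library mean, with baseline fluorescence within five deviations of library mean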;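 note: RGS4 expression induced by doxycycline in cells with stable M3 receptor; B-score is computed from the integrated fluorescence ratio over baseline after carbachol; higher B-score means a larger calcium signal and so more RGS4 inhibition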
# Target sequence (P49798 whole entry, looked up): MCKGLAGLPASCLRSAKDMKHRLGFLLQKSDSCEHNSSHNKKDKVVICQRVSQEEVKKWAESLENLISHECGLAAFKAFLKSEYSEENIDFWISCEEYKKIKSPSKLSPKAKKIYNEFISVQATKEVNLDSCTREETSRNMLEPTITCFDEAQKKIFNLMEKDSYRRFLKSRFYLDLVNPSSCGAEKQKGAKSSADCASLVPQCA
# RGS4 act valid: confirmation of RGS4 activators | 1,100 tested, 89% active | HEK293 M3R/RGS4 inducible, carbachol calcium flux Fluo4 | shares compounds with RGS4 act | inhibition, % at 10 µM;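 active = inhibition above 3 SD of the buffer control wells, cut at about 41% in these data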;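 note: signal is the integrated peak-minus-minimum Fluo4 fluorescence over baseline ratio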
# M3R Ca counter: counter-screen for RGS4 activators: effect in non-induced cells | HEK293 M3R non-induced RGS4, Fluo4 calcium flux; after carbachol challenge at its EC90 | 1,100 tested, 82% active | AID 602283 | inhibition, % at 10 µM | shares compounds with RGS4 act;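 active = inhibition exceeding 3 SD of buffer-only control wells, cut at about 26% in these data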;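 note: percent drop in integrated peak-minus-baseline over baseline Fluo4 ratio after carbachol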
# The depositor's hits bear a star; i = inactive; . = no result given.
SMILES,RGS4 act,MrgX1 PAM,MrgX1 agonist,MrgX1 antagonist,RGS4 block,RGS4 act valid,M3R Ca counter
Cc1ccc(N(C)C(=O)N2CCN(S(=O)(=O)c3ccc4ccccc4c3)CC2)cc1,i,i,i,i,i,.,.
Cc1ccc(OS(=O)(=O)c2c(C)nn(C)c2Cl)c(C)c1,-9.9*,i,i,i,i,90*,93*
CCCCN(CCCC)S(=O)(=O)c1ccc(NC(=O)c2ccc([N+](=O)[O-])cc2Cl)cc1,-11*,i,i,i,i,86*,60*
CN(CC/C=C1/c2ccccc2CSc2ccccc21)CCCO,-9.5*,i,i,i,i,91*,65*
Cc1cc(N2C(=O)C(O)=C(C(=O)c3cc4ccccc4o3)C2c2ccc(OC(C)C)cc2)no1 (configuration not stated),i,i,i,i,i,.,.
O=C(CSc1c2c(nc3ccc(Cl)cc13)CCCC2)NCCCN1CCOCC1,-11*,i,i,i,i,92*,91*
Cn1c(SCCN2CCCC2)nnc1C1CCN(S(=O)(=O)c2ccc(F)cc2)CC1,-7.8*,i,i,i,i,50*,0
Fc1ccc(NC(=S)Nc2cccnc2)cc1,i,i,i,i,i,.,.
Cc1cc(Br)ccc1OCCCCN1CCC(C)CC1,-8.5*,i,i,i,i,89*,64*
CCOC(=O)c1ccc(Cl)c(NC(=O)c2ccc(-c3ccccc3)cc2)c1,i,i,i,i,i,.,.
Fc1ccc(-n2nnnc2-c2cnc(-c3cccs3)nc2C(F)(F)F)cc1,-9.7*,i,i,i,i,74*,44*
Cc1ccc(C(=O)Nc2ccc(CN3CCCCC3)cc2)c(C)c1,-8.5*,i,i,i,i,55*,84*
CC1(C)C2CC[C@]3(C)C(CC=C4[C@@H]5C[C@@](C)(CO)[C@@H](O)C[C@]5(C(=O)O)CC[C@]43C)[C@@]2(C)CC[C@@H]1O (some centres not stated),i,i,i,i,i,.,.
CCOc1ccc(N=C(/C(C(=O)C(=O)N2CCOCC2)=C(/O)c2ccccc2)c2ccccc2)cc1,i,i,i,i,i,.,.
Nc1ccc(C(=O)N/N=C/c2c[nH]c3ccccc23)cc1,i,i,i,i,i,.,.
CCOC(=O)C1CCN(C(=O)COC(=O)CSc2ccc(C(N)=O)cc2[N+](=O)[O-])CC1,i,i,i,i,i,.,.
CN(CCCOc1ccccc1F)Cc1ccccc1,i,i,i,i,i,.,.
COC(=O)c1cc(=O)n(Cc2ccc(OC)c(OC)c2)c(=Nc2ccc(F)cc2)s1,i,i,i,i,i,.,.
CC(=O)c1ccc(N2CCN(CC(O)COC(c3ccccc3)c3ccccc3C)CC2)cc1 (configuration not stated),-11*,i,i,i,i,94*,83*
Cc1cc(NC(=O)c2cnn3c(C(F)(F)F)cc(-c4ccccc4)nc23)no1,-10*,i,i,i,i,94*,74*
CC1(C)Cc2ccccc2C(NN=C2CCCC2)=N1,i,i,i,i,i,.,.
CN(CC(=O)Nc1ccc(Cl)cc1)C(=O)c1cc(-c2cccs2)nn1-c1ccccc1,-8.5*,i,i,i,i,88*,42*
CNC(=O)C1CC(=O)N(Cc2ccc3c(c2)OCO3)C(=Nc2ccc(OC)cc2)S1 (configuration not stated),-11*,i,i,i,i,0,0
CN1CCN(C2Cc3cc(Cl)ccc3Sc3cc(F)ccc32)CC1 (configuration not stated),-8*,i,i,i,i,93*,95*
CC(=O)c1cccc(OCC(=O)N2CCN(c3ccc(C(F)(F)F)cn3)CC2)c1,-12*,i,i,i,i,0,0
SMILES,RGS4 act,MrgX1 PAM,MrgX1 agonist,MrgX1 antagonist,RGS4 block,RGS4 act valid,M3R Ca counter
Clc1ccc(-c2nnc(Sc3nc4ccccc4o3)c3ccccc23)cc1,i,i,i,i,i,.,.
N=C1/C(=C\c2ccc(SCc3ccccc3)o2)C(=O)N=C2SC(CC(=O)N3CCOCC3)=NN12,i,i,i,i,i,.,.
O=C(COC(=O)c1ccccc1SCC(=O)N1CCCC1)Nc1ccccc1C(F)(F)F,i,i,i,i,i,.,.
O=C(COC(=O)c1ccc(O)cc1)Nc1ccc(OC(F)F)cc1,i,i,i,i,i,.,.
O=C(O)c1cc([N+](=O)[O-])ccc1N1CCCCC1,i,i,i,i,i,.,.
O=C(NC(=S)NC1CCCCC1)c1ccccc1[N+](=O)[O-],i,i,i,i,i,.,.
CC(C)Nc1nnc(SCC(=O)Nc2ccc3c(c2)C(=O)c2ccccc2C3=O)s1,-11*,i,i,i,i,88*,45*
CNc1ccc(C(O)(C(F)(F)F)C(F)(F)F)cc1C(O)(C(F)(F)F)C(F)(F)F,-8.2*,i,i,i,i,90*,69*
OCCC1CN(C/C(Cl)=C/c2ccccc2)CCN1C1CCCC1 (configuration not stated),-10*,i,i,i,i,70*,84*
Cc1c(C(=O)OCCN2CCCCC2)oc2ccccc12,-11*,i,i,i,i,94*,91*
COc1ccc(OC)c(CCNC(=O)c2ccc3c(c2)N(Cc2ccc(F)cc2)CCS3)c1,i,i,i,i,i,.,.
C/C(=N\NC(=O)CN1CCN(c2ccc(F)cc2)CC1)c1ccco1,i,i,i,i,i,.,.
COc1cc(CNC(C)(C)CO)ccc1OCC(=O)NC(C)(C)C,i,i,i,i,i,.,.
O=C(CC1C(=O)NCCN1Cc1ccc(F)cc1)NCCN1CCCc2ccccc21 (configuration not stated),i,i,i,i,i,.,.
CCOC(=O)c1c(C)[nH]c(C)c1S(=O)(=O)NC(CC)CN1CCOCC1 (configuration not stated),i,i,i,i,i,.,.
CCCCn1c(-c2csc(CCC)c2)n[nH]c1=S,-12*,i,i,i,i,58*,84*
Cc1ccc(OCC(=O)Nc2ccc(CN3CCCCC3)cc2)c(C)c1,-9.9*,i,i,i,i,66*,84*
O=C(Sc1ccc(Cl)cc1)c1ccccn1,i,i,i,i,i,.,.
CCN(CC)S(=O)(=O)c1ccc(C(=O)N(c2ccccc2)C2C=CS(=O)(=O)C2)cc1 (configuration not stated),i,i,i,i,i,.,.
O=c1c2ccccc2nc(/C=C/c2cccnc2)n1CCc1ccccc1,-9.7*,i,i,i,i,56*,0
